Assay results taken from ChEMBL document CHEMBL4699606, “New type of anti-influenza agents based on benzo[d][1,3]dithiol core” (Bioorg Med Chem Lett, 2020).
The source made the active and inactive calls. No cut-off for these calls is given here.

Experiments:
[1] = Cytotoxicity against dog MDCK cells assessed as reduction in cell viability by MTT assay; format: cell-based, Canis lupus familiaris
[2] = Selectivity index, ratio of CC50 for dog MDCK cells to IC50 for Influenza A virus (A/California/07/09(H1N1)) pdm09 infected in MDCK cells; format: toxicity, cell-based; details: read-out: Ratio CC50/IC50
[3] = Antiviral activity against Influenza A virus (A/California/07/09(H1N1))pdm09 infected in MDCK cells assessed as reduction in viral replication preincubated with compound for 1 hr followed by viral infection and measured after viral cultivation for 48 hrs by hemagglutination test; format: functional, cell-based, Influenza A virus (A/California/07/2009(H1N1))
[4] = system: Influenza A virus (A/California/07/2009(H1N1)); experiment: Inhibition of Influenza A virus (A/California/07/09(H1N1))pdm09 hemagglutinin receptor binding activity
MDCK = experiment: Antiviral activity against Influenza A virus (A/California/07/09(H1N1))pdm09 infected in MDCK cells assessed as suppression of viral replication at early stage of viral cycle after 2 hpi by time of addition assay; format: functional, cell-based; details: Influenza A virus (A/California/07/2009(H1N1)), time 2.0 hrs
Summary of the method: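 Time-of-addition study in MDCK cells. Compound added at set times relative to infection (time 0 = moment of infection). Read-out was the infectious activity of viral progeny, assayed in MDCK cells.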

[5] = system: Influenza A virus (A/California/07/2009(H1N1)); experiment: Anti-membranotropic activity against Influenza A virus (A/California/07/09(H1N1))pdm09 hemagglutinin assessed as inhibition of HA-driven chicken erythrocytes membrane fusion incubated for 30 mins by fusogenic activity assay
Summary of the method: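 Compound mixed with virus and held 30 min at room temperature, then combined with 0.75% chicken erythrocytes at +4 °C. Fusion was triggered with MES buffer at pH 5.0. After erythrocytes sedimented, haemoglobin released by membrane lysis was read as optical density at 405 nm.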

SMILES	CC50 [1]	selectivity ratio [2]	IC50 [3]	inhibition [4]	Activity (MDCK)	inhibition [5]
CC(=O)Nc1cc(C(F)(F)F)cc2sc(=O)sc12	95 µM	3	38 µM	–	–	–
O=C(CCN1CCOCC1)Nc1cc(C(F)(F)F)cc2sc(=O)sc12	104 µM	11	9 µM	–	–	–
O=C(CN1CCOCC1)Nc1cc(C(F)(F)F)cc2sc(=O)sc12	13 µM	3	5 µM	–	–	–
NC(=O)c1ncn([C@@H]2O[C@H](CO)[C@@H](O)[C@H]2O)n1 [RIBAVIRIN]	> 2130 µM	48	44 µM	–	–	–
CC(N)C12CC3CC(CC(C3)C1)C2 (stereo not given) [RIMANTADINE]	–	9	41 µM	–	–	–
O=C(CN1CCCCC1)Nc1cc(C(F)(F)F)cc2sc(=O)sc12	532 µM	29	18 µM	inactive	Active	Dose-dependent effect
O=C(CN1CCCC1)Nc1cc(C(F)(F)F)cc2sc(=O)sc12	> 829 µM	4	191 µM	–	–	–
O=C(CCN1CCCC1)Nc1cc(C(F)(F)F)cc2sc(=O)sc12	75 µM	12	6 µM	–	–	–
O=C(Nc1cc(C(F)(F)F)cc2sc(=O)sc12)C(F)(F)F	2.2 µM	12	0.2 µM	–	–	–
O=C(CCN1CCCCC1)Nc1cc(C(F)(F)F)cc2sc(=O)sc12	34 µM	1	> 28.2 µM	–	–	–
Nc1cc(C(F)(F)F)cc2sc(=O)sc12	212 µM	11	19 µM	–	–	–
